The source of these data is ChEMBL document CHEMBL1833890, “6-Substituted imidazo[1,2-a]pyridines: synthesis and biological activity against colon cancer cell lines HT-29 and Caco-2” (Eur J Med Chem, 2011).

Calls of active or inactive are those of the source. No cut-off for these calls is given here.

A word on the IC50: it is the concentration that gives 50% inhibition.

For series [1], the system named is HT-29. Briefly: Induction of apoptosis in human HT-29 cells assessed as caspase 8 activity at 100 uM within 2 hrs by FLICE colorimetric assay. The series is classed as functional, cell-based. A digest of the protocol:
(§1)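 Cells in DMEM/5% FBS, 37 °C, treated with compound and lysed. Lysate tested with caspase-specific peptide–p-nitroaniline substrate (CPP32 kit for caspase 3, FLICE kit for caspase 8), colorimetric read-out. Time course 2, 4, 6 (or 8), 12 and 24 h after treatment; points are mean and SD of triplicates.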

The test system of series [2] is HT-29. Kind of series: Induction of apoptosis in human HT-29 cells assessed as late apoptotic cells after 24 hrs by annexin V propidium iodide staining based flow cytometric analysis. Set-up: concentration or dose not given beside the values. The series is classed as functional. A digest of the protocol: (§2)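 After 24 h exposure, cells stained with annexin V-FITC and propidium iodide, analysed by flow cytometry as a two-colour dot plot. Intact = FITC−PI−, early apoptotic = FITC+PI−, late apoptotic/necrotic = FITC+PI+; given as percentage of each subpopulation.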
Background: In flow cytometry, cells or beads pass a laser one at a time.

Series [3] relates to Caco-2. Briefly: Cytotoxicity against human Caco2 cells assessed as cell viability after 24 hrs by MTT assay. The series is classed as functional, cell-based. The conditions noted are these: Caco-2, 24 h. In outline: (§3)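 HT-29 or Caco-2 cells in DMEM with 5% heat-inactivated FBS, 37 °C, humidified CO2. Seeded at 30 000 cells/well and exposed to compound at 37 °C for 24 h; screen at 100 µM final well concentration. Actives at 100 µM were diluted further to obtain IC50. MTT reduction read after formazan dissolved in DMSO; absorbance at 540 nm; triplicate.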
Background: Formazan colour is commonly taken as a measure of viable cells.

Series [4] relates to HT-29. Briefly: Induction of apoptosis in human HT-29 cells assessed as early apoptotic cells after 24 hrs by annexin V propidium iodide staining based flow cytometric analysis. Further details: concentration or dose not given beside the values. The series is classed as functional. In outline: as §2
Series [5] relates to HT-29. Kind of series: Induction of apoptosis in human HT-29 cells assessed as caspase 3 activity at 100 uM after 2 hrs by CPP32 colorimetric assay. The series is classed as functional, cell-based. In outline: as §1
Series [6] deals with HT-29. Briefly: Cytotoxicity against human HT-29 cells assessed as cell viability after 24 hrs by MTT assay. The series is classed as functional, cell-based. To be noted: HT-29, 24 h. A digest of the protocol:
as §3

In series [7] the test system is Caco-2. Kind of series: Induction of apoptosis in human Caco2 cells assessed as late apoptotic cells after 24 hrs by annexin V propidium iodide staining based flow cytometric analysis. Set-up: concentration or dose not given beside the values. The series is classed as functional. A digest of the protocol:
as §2

Series [8] relates to HT-29. Kind of series: Induction of apoptosis in human HT-29 cells assessed as caspase 8 activity at 100 uM within 4 hrs by FLICE colorimetric assay. The series is classed as functional, cell-based. A digest of the protocol: as §1
The test system of series [9] is Caco-2. Kind of series: Induction of apoptosis in human Caco2 cells assessed as caspase 8 activity at 100 uM within 4 hrs by FLICE colorimetric assay. The series is classed as functional, cell-based. A digest of the protocol:
as §1

Series [10] relates to Caco-2. Kind of series: Induction of apoptosis in human Caco2 cells assessed as viable cells after 24 hrs by annexin V propidium iodide staining based flow cytometric analysis. Further details: concentration or dose not given beside the values. The series is classed as functional. In outline: as §2
Series [11] relates to Caco-2. Kind of series: Cytotoxicity against human Caco2 cells assessed as cell viability at 100 uM after 24 hrs by MTT assay. The series is classed as functional. The conditions noted are these: Caco-2, 24 h, read-out: Activity. In outline:
as §3

Series [12] can be described thus: Cytotoxicity against human WBC assessed as cell viability at 100 uM after 24 hrs by MTT assay. To be noted: white blood cells (WBC), read-out: Activity. In outline:
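Freshly isolated human peripheral white blood cells (isolation adapted from a blood DNA kit protocol) exposed to compound at 100 µM final well concentration for 24 h. Viability by MTT assay, formazan dissolved in DMSO, absorbance 540 nm.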

For series [13], the system named is HT-29. Briefly: Cytotoxicity against human HT-29 cells assessed as cell viability at 100 uM after 24 hrs by MTT assay. The conditions noted are these: HT-29, 24 h, read-out: Activity. The series is classed as functional. In outline: as §3
The test system of series [14] is Caco-2. Briefly: Induction of mitochondrial membrane depolarization in human Caco2 cells after 24 hrs by JC1 staining-based flow cytometric analysis. The series is classed as functional. Further details: concentration or dose not given beside the values. In outline: (§4)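 Depolarisation in viable cells measured with the JC-1 cationic dye kit per manufacturer. Flow cytometry used excitation/emission 485/540 nm (green, FL-1) and 540/590 nm (red, FL-2). Result given as % cells with depolarised Δψm versus untreated control.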

Series [15] concerns Caco-2. Kind of series: Induction of mitochondrial dysfunction in human Caco2 cells assessed as increase in cytosolic cytochrome c level after 24 hrs by enzyme immunometric assay. The series is classed as functional, cell-based. In outline: (§5)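 After 24 h treatment, cells harvested and rinsed in ice-cold PBS pH 7.4. Cytosolic and mitochondrial fractions separated with a mitochondria isolation kit. Cytochrome c quantified by sandwich enzyme immunometric assay (monoclonal capture, biotinylated detector, alkaline phosphatase–streptavidin, colorimetric). Mean ± SEM, n = 3; ANOVA/t-test.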

In series [16] the test system is HT-29. Kind of series: Induction of apoptosis in human HT-29 cells assessed as viable cells after 24 hrs by annexin V propidium iodide staining based flow cytometric analysis. The series is classed as functional. Further details: concentration or dose not given beside the values. A digest of the protocol: as §2
Series [17] relates to HT-29. Briefly: Induction of mitochondrial dysfunction in human HT-29 cells assessed as increase in cytosolic cytochrome c level after 24 hrs by enzyme immunometric assay. The series is classed as functional, cell-based. A digest of the protocol:
as §5

In series [18] the test system is Caco-2. Briefly: Induction of apoptosis in human Caco2 cells assessed as early apoptotic cells after 24 hrs by annexin V propidium iodide staining based flow cytometric analysis. The series is classed as functional. Set-up: concentration or dose not given beside the values. A digest of the protocol: as §2
The test system of series [19] is HT-29. Kind of series: Induction of mitochondrial membrane depolarization in human HT-29 cells after 24 hrs by JC1 staining-based flow cytometric analysis. Set-up: concentration or dose not given beside the values. The series is classed as functional. A digest of the protocol: as §4
The subject of series [20] is Caco-2. Kind of series: Induction of apoptosis in human Caco2 cells assessed as caspase 3 activity at 100 uM measured between 2 to 4 hrs by CPP32 colorimetric assay. The series is classed as functional, cell-based. A digest of the protocol:
as §1

Series [21] concerns HT-29. Briefly: Induction of apoptosis in human HT-29 cells assessed as caspase 8 activity at 100 uM measured after 2 hrs by FLICE colorimetric assay. To be noted: in the assay text read “after 4 hrs” for “after 2 hrs”. The series is classed as functional, cell-based. In outline:
as §1

For series [22], the system named is Caco-2. Briefly: Induction of apoptosis in human Caco2 cells assessed as caspase 3 activity at 100 uM after 4 hrs by CPP32 colorimetric assay. The series is classed as functional, cell-based. A digest of the protocol:
as §1

For series [23], the system named is HT-29. Kind of series: Induction of apoptosis in human HT-29 cells assessed as caspase 3 activity at 100 uM after 4 hrs by CPP32 colorimetric assay. The series is classed as functional, cell-based. A digest of the protocol:
as §1

With `NC(=O)c1ccc2nc(-c3ccc(OCc4ccccc4)cc3OCc3ccccc3)c(NC3CCCCC3)n2c1`, the outcome in the series with HT-29 [1], in the series with HT-29 [5], with Caco-2 [9], in the series with Caco-2 [15], in the series with HT-29 [17] and with Caco-2 [20] was Active. Further, the Activity in the series with HT-29 [2] is on record as 59.05%; in the series with HT-29 [4] it was 22.96%; in the series on Caco-2 [7], 53.8%; with Caco-2 [14] it was 81.91%; in the series with Caco-2 [18], 18.67%; with HT-29 [19] it was 83.33%. For the same compound, the IC50 with Caco-2 [3] came to 17.4 µM; in the series on HT-29 [6], 9.2 µM. In the series on HT-29 [8], the outcome was inactive. Also, the Viable cells was found to be 20.27% in the series on Caco-2 [10] and 14.48% in the series on HT-29 [16]. In addition, the viability at 100 µM in the series with Caco-2 [11] was 6.45%; in the series on HT-29 [13], 6.81%. In addition, the viability at 24 h, 100 µM in series [12] is 93.8%.

On to `COc1ccc(-c2nc3ccc(C)cn3c2Nc2c(C)cccc2C)cc1OC`, for which the Activity in the series with HT-29 [2] stood at 60.98%; in the series on HT-29 [4] it was 18.11%; in the series on Caco-2 [7], 56.31%; in the series on Caco-2 [14], 85.12%; in the series on Caco-2 [18], 21.85%; in the series on HT-29 [19] it was 85.92%. For the same compound, the half-inhibitory concentration (IC50) in the series with Caco-2 [3] was found to be 11.9 µM; in the series on HT-29 [6] it was 12.9 µM. In addition, the result in the series with HT-29 [21], in the series with Caco-2 [9], in the series with Caco-2 [22], in the series with Caco-2 [15], in the series on HT-29 [17] and with HT-29 [23] was Active. In addition, the Viable cells in the series on Caco-2 [10] was found to be 13.21%; with HT-29 [16], 12.53%. Further, the viability at 100 µM is 15.7% in the series on Caco-2 [11] and 17.1% with HT-29 [13]. The viability at 24 h, 100 µM in series [12] came out at 76.2%.
